# High-throughput results: PubChem, Johns Hopkins Ion Channel Center
# RGS4 act – potentiators or activators of RGS4. B-score at 10 µM. AID 463111. 310,000 tested, 0.92% active. HEK293 M3R/inducible RGS4, carbachol calcium flux Fluo4; stronger effect = lower value;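 active means B-score of the integrated calcium signal more than 4 SD below the library mean, with starting fluorescence not abnormally high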;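 further: negative B-score means reduced calcium response which marks RGS4 activation or potentiation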
#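 test system = HEK293 cells with stable M3R and inducible RGS4 | schedule = recording 10 s baseline at 1 Hz, 100 s post-agonist | technique = Fluo4-AM (2 µM) calcium-flux fluorescence, kinetic read | measure = Agonist-evoked peak-minus-minimum fluorescence over baseline, integrated ratio, B score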
# MrgX1 antag – human MrgX1 receptor antagonism, primary screen. 310,000 tested, 1.3% active. MRGX1-HEK293 calcium flux, Fluo-4, BAM8-22 antagonism; stronger effect = lower value. B-score at 10 µM. Q96LB2;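 active means calcium-response B-score plate-corrected more than 3 library SD below zero, starting fluorescence within 5 deviations, no agonist response on first addition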;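 further: peak minus trough fluorescence over baseline after final BAM8-22 challenge near maximal dose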
# Target sequence (Q96LB2 whole entry, looked up): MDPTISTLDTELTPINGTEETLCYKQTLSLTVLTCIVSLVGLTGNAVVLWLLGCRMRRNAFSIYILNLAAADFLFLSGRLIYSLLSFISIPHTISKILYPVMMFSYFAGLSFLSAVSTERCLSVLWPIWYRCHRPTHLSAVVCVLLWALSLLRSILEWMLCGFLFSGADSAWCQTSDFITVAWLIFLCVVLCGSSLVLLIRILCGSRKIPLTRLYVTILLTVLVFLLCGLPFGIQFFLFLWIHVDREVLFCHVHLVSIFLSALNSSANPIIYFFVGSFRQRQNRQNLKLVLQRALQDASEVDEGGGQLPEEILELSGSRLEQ
# RGS4 block – human RGS4 inhibition | P49798 | HEK293 M3R/RGS4 inducible, Fluo-4 calcium flux; stronger effect = higher value; triggered by carbachol at its EC20 | B-score at 10 µM | 310,000 tested, 0.45% active | AID 463165;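 active means B-score, a plate-corrected calcium signal, over three deviations above library mean, with baseline fluorescence within five deviations of library mean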;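 further: RGS4 expression induced by doxycycline in cells with stable M3 receptor; B-score is computed from the integrated fluorescence ratio over baseline after carbachol; higher B-score means a larger calcium signal and so more RGS4 inhibition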
# Target sequence (P49798 whole entry, looked up): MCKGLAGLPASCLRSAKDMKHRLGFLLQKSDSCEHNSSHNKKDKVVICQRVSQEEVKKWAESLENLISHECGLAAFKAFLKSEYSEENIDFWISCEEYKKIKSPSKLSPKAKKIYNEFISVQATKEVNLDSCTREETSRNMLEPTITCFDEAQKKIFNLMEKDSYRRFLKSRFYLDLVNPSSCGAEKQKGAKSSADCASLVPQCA
# MrgX1 allo act – allosterically activates human MrgX1 receptor signaling; Q96LB2; MrgX1-HEK293, Fluo-4 calcium flux, FDSS; stronger effect = higher value; B-score at 10 µM; 310,000 tested, 0.63% active; AID 588675;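 active means plate-corrected calcium response at least 3 library SD above typical, normal starting fluorescence, not activating the receptor alone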;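 further: compound read alongside a low EC10 to EC30 dose of BAM8-22 agonist; peak minus trough fluorescence over baseline measured at the second addition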
# MrgX1 agonist – agonists of human MrgX1 receptor. B-score at 10 µM. 310,000 tested, 0.44% active. MrgX1-HEK293 cells, Fluo-4 calcium fluorescence, agonist mode; stronger effect = higher value. Q96LB2;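 active means calcium response B-score plate-corrected fluorescence ratio at least 3 library SD, with starting fluorescence B-score inside 5 SD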
#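 Test system: HEK293 cells stably expressing human MrgX1 receptor; amount: 15,000 cells per well; doses: compound delivered in addition one of three; times: overnight plating before 1 h dye loading; detection: Fluo-4 NW calcium-flux fluorescence, kinetic read; read-out basis: B-scored fluorescence response ratio; controls: positive and negative controls per plate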
# RGS4 inh valid – RGS4 inhibitor validation. shares compounds with RGS4 block. HEK293 M3R/RGS4, carbachol calcium Fluo-4 fluorescence; carbachol added at its EC20; 0 = buffer wells, 100 = carbachol control. calcium response, % at 10 µM. 1,700 tested, 65% active. AID 492999;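 active means duplicate-averaged calcium response above the buffer-only control mean plus 5 SD of those controls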;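 further: integrated fluorescence ratio F max minus min over baseline F0; higher response in RGS4-induced cells means RGS4 inhibition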
# M3R Ca ctr – counter-screen for RGS4 inhibitors: effect in non-induced cells; 1,900 tested, 20% active; HEK293 M3R non-induced, carbachol calcium Fluo-4; submaximal (EC20) carbachol stimulus; buffer wells 0%, carbachol control wells 100%; AID 493000; activity (percent), % at 10 µM; shares compounds with RGS4 block; call rule not given here;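 further: RGS4 induction absent so cells express M3R without RGS4; higher means more calcium signal and flags a non-specific hit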
# M3R basal Ca ctr – second RGS4 inhibitor counter-screen in uninduced cells lacking carbachol. 1,900 tested, 22% active. HEK293 M3R/RGS4 non-induced, Fluo-4 calcium, no carbachol; normalised: buffer wells 0%, carbachol wells 100%. shares compounds with RGS4 block. calcium response (agonist-mode artifact), % at 10 µM;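 active means duplicate-averaged calcium rise in uninduced cells above buffer wells' mean plus 5 SD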
# A number is an active result; i = inactive; nt = not tested or not shown. An excerpt weighted towards active compounds, which were near 3.5% of everything screened.
SMILES,RGS4 act,MrgX1 antag,RGS4 block,MrgX1 allo act,MrgX1 agonist,RGS4 inh valid,M3R Ca ctr,M3R basal Ca ctr
Cc1ccc(C(=O)/C=C/C(=O)O)cc1,i,i,15.9,i,i,64.5%,43.5%,14.5%
CCC(=O)Nc1ccc(C=C(C(C)=O)C(C)=O)cc1,i,i,5,i,i,56.5%,29.0%,16.0%
Cc1csc(SCC(=O)Nc2oc(C)c3c(C)n[nH]c(=O)c23)n1,i,i,i,i,i,nt,nt,nt
COc1ccc(Nc2nc(N3CCOCC3)nc(N3CCOCC3)n2)c(OC)c1,i,i,i,i,i,i,i,i
CCCCC(=O)N1CC(=O)Nc2ccc(F)cc2C1c1ccccc1 (configuration not stated),i,i,i,i,i,nt,nt,nt
O=C(CCn1cccn1)Nc1ccc2c(c1)OCCO2,i,i,i,i,i,nt,nt,nt
Cc1cc(-c2cc(-c3ccc(Cl)cc3)nc(N)c2C#N)co1,i,i,9.79,i,i,5.0%,i,i
Cc1cccc(C)c1N(CC(O)Cn1c2ccccc2c2ccccc21)S(C)(=O)=O (configuration not stated),i,i,7.22,i,i,19.0%,i,i
CCC1(C)Cc2ccccc2-c2nc(NCCO)[nH]c(=O)c21 (configuration not stated),i,i,8,i,i,20%,i,i
COc1ccc(N(CC(=O)NC2CCCCC2)C(=O)c2ccc(C)s2)cc1OC,i,i,i,i,i,nt,nt,nt
Cn1c(CCNC(=O)c2ccccc2)nc2cc(NC(=O)c3ccco3)ccc21,i,i,i,i,i,i,i,i
COC(=O)c1ccc(COc2ccccc2/C=C(\C#N)C(=O)Nc2ccc(C)cc2C)cc1,i,i,i,i,i,i,i,i
CN(c1ccccc1)c1ccc(/C=C/[N+](=O)[O-])cc1,i,i,6.1,i,i,32%,i,108%
COC(=O)c1ccc(COc2ccccc2/C=C(\C#N)C(=O)Nc2c(C)cc(C)cc2C)cc1,i,i,i,i,i,i,i,i
CC12CCC(C(=O)O)(c3nc4cc([N+](=O)[O-])ccc4nc31)C2(C)C (configuration not stated),i,i,i,i,i,nt,nt,nt
COC(=O)C1=C(C)N(c2ccc(OC)cc2)C(C)=C(C(=O)OC)C1c1ccccc1,i,i,i,i,i,nt,nt,nt
CCCCNC(=O)COC(=O)c1ccc(C)c(NC(=O)c2ccco2)c1,i,i,i,i,i,nt,nt,nt
COc1ccc(/C=C/c2ccc3cccc(O)c3n2)c(OC)c1OC,i,i,i,i,i,nt,nt,nt
Cc1sc2nc(CN(Cc3cccs3)C(=O)NC3CCCCC3)[nH]c(=O)c2c1C,i,i,i,i,i,nt,i,i
O=C(O)Cc1ccc(NC(=S)Nc2ccc(Br)cc2Cl)cc1,i,i,i,i,i,nt,nt,nt
Cc1cccc(C(=O)OCC(=O)Nc2c(C)nn(-c3ccccc3)c2C)c1O,i,i,i,i,i,nt,nt,nt
CC1CCN(Cc2c(O)ccc3c(=O)c(-c4nc5ccccc5s4)c(N)oc23)CC1,i,i,6.34,i,i,12.5%,i,i
O=C(/C=C/c1cccnc1)c1cccc(O)c1,i,i,12,i,i,37%,i,i
Cc1cc(NC(=O)C(C)SCC(=O)Nc2cc(C(F)(F)F)ccc2N2CCCCC2)no1 (configuration not stated),i,i,i,i,i,nt,nt,nt
CC(=O)CCc1oc2ccc(NC(C)=O)cc2c1-c1ccc(C)o1,i,i,5.3,i,i,i,i,i
SMILES,RGS4 act,MrgX1 antag,RGS4 block,MrgX1 allo act,MrgX1 agonist,RGS4 inh valid,M3R Ca ctr,M3R basal Ca ctr
O=[N+]([O-])c1ccc(O)c(/C=N/NC(=S)Nc2ccc(Cl)cc2Cl)c1,i,i,14,i,i,18%,i,i
CCOc1ccc(N(CC)C(=O)Cc2c(C(=O)O)n(C)c3ccccc23)cc1,i,i,i,i,i,nt,nt,nt
Cc1cccc(N2C(=O)N3[C@@H]4c5ccccc5OC[C@@H]4[C@@H](c4ccccc4)[C@@]3(C)C2=O)c1,i,i,i,i,i,nt,i,i
Cc1cc(N(CCO)CCO)ccc1C(c1ccc(N(CCO)CCO)cc1C)c1ccccc1Cl,i,i,6,i,i,16%,i,25%
CCOc1ccc(CCNC(=O)CN2C(=O)NC3(CCCCC3)C2=O)cc1OCC,i,i,i,i,i,nt,nt,nt
O=C1/C(=C\c2ccco2)SC(=S)N1Cc1ccccc1,i,i,i,i,i,nt,nt,nt
CCOC(=O)Nc1ccc2c(c1)N(C(=O)CCN1CCN(C)CC1)c1ccccc1S2,i,i,i,i,i,nt,nt,nt
COCCCNC(=S)N(CCCO)Cc1cc2cc3c(cc2[nH]c1=O)OCCO3,i,i,i,i,i,nt,i,i
CCCCC1=CC2=C(c3ccco3)C(=O)C(C)(OC(=O)c3ccc(OC)cc3)C(=O)C2=CN1CCCOC(C)C (configuration not stated),i,i,i,i,i,i,i,i
O=C(NC1CC2CCCC(C1)N2C(=O)Nc1ccccc1Cl)C1CC1 (configuration not stated),i,i,i,i,i,nt,nt,nt
COc1ccccc1NC(=O)c1cc2ccc(O)cc2o/c1=N\O,i,i,i,i,i,i,i,i
CC1=NN(c2ccc(C)c(C)c2)C(=O)C1C(c1cccc(O)c1)C1C(=O)N(c2ccc(C)c(C)c2)N=C1C (configuration not stated),i,i,15.4,i,i,13.5%,i,i
CCCc1[nH]nc2c1C(c1cn[nH]c1-c1ccc(F)cc1)C(C#N)=C(N)O2 (configuration not stated),i,i,16.4,i,i,38.5%,43.5%,15.0%
Cc1ccc(S(=O)(=O)/N=C2/NC(=O)/C(=C/c3ccccc3)S2)cc1,i,i,i,i,i,i,i,i
COc1ccc(C2C(C#N)=C(N)Oc3c2c(-c2ccccc2)nn3-c2ccccc2)c(OC)c1OC (configuration not stated),i,i,i,i,i,nt,i,i
CC1CC(NC(=O)c2c(O)nc3sccn3c2=O)CC(C)(C)C1 (configuration not stated),i,i,14,i,i,22%,48%,i
CC1CN(C(=S)Nc2ccc(SC(F)F)cc2)CC(C)O1 (configuration not stated),i,i,i,i,i,nt,nt,nt
O=C(CC1C(=O)NCCN1C(=O)Nc1ccc(C(F)(F)F)cc1)Nc1ccc(F)cc1 (configuration not stated),i,i,24,i,i,43.0%,i,8.0%
COc1cc(/C=C2\C(=O)ON=C2c2ccccc2)cc(Cl)c1O,-7.9,i,13,i,90,40%,i,253%
CCNc1ccc(C(=O)OCC)cc1NC(=O)c1cccc(N(C)C)c1,i,i,i,i,i,nt,nt,nt
CCCCNC(=S)Nc1ccc(F)cc1,i,i,i,i,i,nt,nt,nt
Cc1ccc(C(=O)NCC(=O)OCC(=O)Nc2ccc3[nH]c(=O)[nH]c3c2)cc1,i,i,i,i,i,nt,nt,nt
